The results in this text go back to ChEMBL document CHEMBL4765386, “Discovery of tertiary amide derivatives incorporating benzothiazole moiety as anti-gastric cancer agents in vitro via inhibiting tubulin polymerization and activating the Hippo signaling pathway” (Eur J Med Chem, 2020).

Each structure is given as a SMILES string.

A word on the IC50: it is the concentration at which inhibition is half-maximal. In general, inhibition refers to the drop in the measured response relative to a control, in per cent.

The test system of one experiment is PC-3. The experiment is described as follows: Antiproliferative activity against human PC-3 cells assessed as reduction in cell viability incubated for 48 hrs by MTT assay. Format: functional, cell-based. To be noted: PC-3, 48 h. The method in brief: (§1)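 MTT assay. 5,000 cells per well in RPMI-1640 with 10% FBS and penicillin/streptomycin at 37 °C, 5% CO2. Compound added 24 h after seeding and left for 48 h. MTT was then added for 4 h at 37 °C, formazan dissolved in DMSO and absorbance read at 490 nm. IC50 calculated from three independent experiments.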

In a further experiment the test system is HCT-116. The experiment is described as follows: Antiproliferative activity against human HCT-116 cells assessed as reduction in cell viability incubated for 48 hrs by MTT assay. Format: functional, cell-based. Conditions: HCT-116, 48 h. Put shortly:
as §1
A general note: Formazan colour is commonly taken as a measure of viable cells.

In another experiment the test system is MGC-803. The experiment is described as follows: Antiproliferative activity against human MGC-803 cells assessed as reduction in cell viability incubated for 48 hrs by MTT assay. Format: functional, cell-based. To be noted: MGC-803, 48 h. Put shortly:
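MTT assay. Compound added 24 h after seeding and left for 48 h. MTT was then added for 4 h at 37 °C, formazan dissolved in DMSO and absorbance read at 490 nm. IC50 calculated from three independent experiments.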

The test system of experiment [1] is MGC-803/PTX (Homo sapiens). The experiment is described as follows: Cytotoxicity against human MGC-803/PTX cells assessed as reduction in cell viability at 15 nM incubated for 48 hrs by MTT assay relative to control.
Experiment [2] is described as follows: Inhibition of tubulin (unknown origin). More on the design: species or system Homo sapiens.

Consider `COc1ccc(CN(C(=O)CSc2nc3ccccc3s2)c2cc(OC)c(OC)c(OC)c2)cc1N`, for which the figures for the IC50 in the experiment on PC-3, with HCT-116 and with MGC-803 were 7.51 µM, 0.491 µM and 0.084 µM, respectively.

With `COc1cc(N(Cc2ccccc2)C(=O)CSc2nc3ccccc3s2)cc(OC)c1OC`, the values for the IC50 with PC-3, in the experiment with HCT-116 and in the experiment on MGC-803 were 54.1 µM, 54.5 µM and 44.3 µM, respectively.

Take `COc1cc(N(Cc2ccc(C)cc2)C(=O)CSc2nc3ccccc3s2)cc(OC)c1OC`: the concentration for half-maximal inhibition (IC50) with PC-3 is over 80 µM; with HCT-116, over 80 µM; in the experiment with MGC-803, 54.2 µM.

In the case of `COc1ccc(CN(C(=O)CSc2nc3ccccc3s2)c2cc(OC)c(OC)c(OC)c2)cc1[N+](=O)[O-]`, the IC50 stood at 26.5 µM with PC-3, 1.28 µM with HCT-116 and 0.682 µM with MGC-803.

With `COc1ccc(CN(C(=O)CSc2nc3cc(Cl)ccc3s2)c2cc(OC)c(OC)c(OC)c2)cc1O`, the half-inhibitory concentration (IC50) in the experiment with PC-3 came out at 11.2 µM; with HCT-116, 0.429 µM; in the experiment on MGC-803, 0.085 µM.

In the case of `COc1ccc(CN(C(=O)CSc2nc3cc(Br)ccc3s2)c2cc(OC)c(OC)c(OC)c2)cc1O`, the IC50 in the experiment on PC-3 turned out to be 8.21 µM; in the experiment on HCT-116, 3.38 µM; with MGC-803, 0.372 µM.

On to `COc1ccc(CN(C(=O)CSc2nc3ccccc3s2)c2cc(OC)c(OC)c(OC)c2)cc1OC`, for which the half-inhibitory concentration (IC50) was over 80 µM with PC-3, 33.9 µM in the experiment with HCT-116 and 34.1 µM in the experiment with MGC-803.

For the compound `CC(=O)O[C@H]1C(=O)[C@@]2(C)[C@H]([C@H](OC(=O)c3ccccc3)[C@]3(O)C[C@H](OC(=O)[C@H](O)[C@@H](NC(=O)c4ccccc4)c4ccccc4)C(C)=C1C3(C)C)[C@]1(OC(C)=O)CO[C@@H]1C[C@@H]2O` [PACLITAXEL], the inhibition at 0.015 µM in experiment [1] was under 15%.

In the case of `COc1ccc2nc(SCC(=O)N(Cc3ccc(OC)c(O)c3)c3cc(OC)c(OC)c(OC)c3)sc2c1`, the IC50 in the experiment with PC-3 is 4.11 µM; with HCT-116, 0.352 µM; with MGC-803 it was 0.071 µM.

On to `COc1cc(N(Cc2ccc(Br)cc2)C(=O)CSc2nc3ccccc3s2)cc(OC)c1OC`, for which the 50% inhibitory concentration (IC50) in the experiment on PC-3 is over 80 µM; in the experiment on HCT-116 it was 63.8 µM; in the experiment on MGC-803, 48.1 µM.

For `COc1cc(CN(C(=O)CSc2nc3ccccc3s2)c2cc(OC)c(OC)c(OC)c2)cc(OC)c1OC`, the IC50 in the experiment with PC-3 was over 80 µM; in the experiment with HCT-116, 65.3 µM; in the experiment on MGC-803, 45.7 µM.

As for `COc1cc(N(Cc2ccc(F)cc2)C(=O)CSc2nc3ccccc3s2)cc(OC)c1OC`, the concentration for half-maximal inhibition (IC50) with PC-3 is 50.8 µM; in the experiment on HCT-116 it was 59.8 µM; with MGC-803 it was over 80 µM.

Take `COc1ccc(CN(C(=O)CSc2nc3c(C)cccc3s2)c2cc(OC)c(OC)c(OC)c2)cc1O`: the IC50 with PC-3 was found to be 12.3 µM; in the experiment with HCT-116, 0.852 µM; with MGC-803, 0.493 µM.

As to `COc1ccc(CN(C(=O)CSc2nc3ccccc3s2)c2cc(OC)c(OC)c(OC)c2)cc1F`, the IC50 stood at 20.1 µM in the experiment with PC-3, 1.83 µM in the experiment on HCT-116 and 0.416 µM in the experiment on MGC-803.

In the case of `COc1ccc(CN(C(=O)CSc2nc3ccccc3s2)c2cc(OC)c(OC)c(OC)c2)cc1Br`, the half-inhibitory concentration (IC50) with PC-3 is 16 µM; in the experiment with HCT-116, 4.55 µM; in the experiment with MGC-803, 0.852 µM.

Regarding `COc1ccc(CN(C(=O)CSc2nc3ccccc3s2)c2cc(OC)c(OC)c(OC)c2)cc1C(F)(F)F`, the values for the IC50 in the experiment with PC-3, with HCT-116 and with MGC-803 were over 80 µM, over 80 µM and 25.2 µM, respectively.

The compound `COc1cc(N2C(=O)[C@H](c3cccs3)[C@H]2c2cccc(N=[N+]=[N-])c2)cc(OC)c1OC` gave an IC50 in experiment [2] of 2.26 µM.

As for `COc1ccc(/C=C\c2cc(OC)c(OC)c(OC)c2)cc1OP(=O)(O)O` [FOSBRETABULIN], the IC50 in the experiment with PC-3 came to 0.033 µM; in the experiment on HCT-116, 0.042 µM; in the experiment on MGC-803 it was 0.02 µM.

As for `COc1ccc(CN(C(=O)CSc2nc3ccccc3s2)c2cc(OC)c(OC)c(OC)c2)cc1`, the values for the concentration for half-maximal inhibition (IC50) in the experiment with PC-3, with HCT-116 and with MGC-803 were 8.46 µM, 0.426 µM and 0.163 µM, respectively.

`COc1ccc(CN(C(=O)CSc2nc3ccccc3s2)c2cc(OC)c(OC)c(OC)c2)cc1C`: the 50% inhibitory concentration (IC50) with PC-3 is 34.3 µM; with HCT-116 it was 17.1 µM; in the experiment with MGC-803 it was 6.36 µM.

For the compound `COc1ccc(CN(C(=O)CSc2nc3ccccc3s2)c2cc(OC)c(OC)c(OC)c2)cc1N=[N+]=[N-]`, the IC50 in the experiment with PC-3 turned out to be 14.4 µM; with HCT-116, 2.86 µM; with MGC-803 it was 0.187 µM.

Take `COc1cc(N(Cc2ccc(Cl)cc2)C(=O)CSc2nc3ccccc3s2)cc(OC)c1OC`: the IC50 with PC-3 is over 80 µM; in the experiment on HCT-116, 60.3 µM; in the experiment on MGC-803, over 80 µM.

With `COc1cc2c(c(OC)c1OC)-c1ccc(OC)c(=O)cc1[C@@H](NC(C)=O)CC2` [COLCHICINE], the IC50 in the experiment on PC-3 stood at 0.338 µM; with HCT-116, 0.129 µM; in the experiment with MGC-803, 0.107 µM.
